Consider 14 molecules from ChEMBL document CHEMBL1146826, “A novel Pd-catalyzed cyclization reaction of ureas for the synthesis of dihydroquinazolinone p38 kinase inhibitors” (Bioorg Med Chem Lett, 2004).

For test [1], the target named is Mitogen-activated protein kinase 14 (Mus musculus, UniProt P47811). The test is described as follows: Inhibition of murine Mitogen-activated protein kinase p38 alpha. An outline of the steps:
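Phosphorylated His-tagged murine p38α MAP kinase (10 ng/well) assayed with immobilized GST-ATF-2 as substrate.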

The subject of test [2] is PBMC. The experiment in a line: Effect on LPS stimulated TNF-alpha release from hPBMCs. The format is functional, cell-based. Particulars: Homo sapiens. An outline of the steps: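 Human peripheral blood mononuclear cells incubated with inhibitor, then stimulated with LPS/IFNγ for 3 h; TNFα in supernatants quantified by ELISA.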
Test [3] concerns Mus musculus. The test is described as follows: Compound was tested for the inhibition of TNF-alpha release after LPS stimulation in mice at a dose of 30 mg/kg, po. Format: functional. An outline of the steps:
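Mice given compound orally at 30 mg/kg; 1 h after dosing, LPS (20 mg/kg) injected iv. One hour later blood collected and TNFα measured by mouse-specific ELISA.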

Mitogen-activated protein kinase 14, sequence (P47811 whole entry): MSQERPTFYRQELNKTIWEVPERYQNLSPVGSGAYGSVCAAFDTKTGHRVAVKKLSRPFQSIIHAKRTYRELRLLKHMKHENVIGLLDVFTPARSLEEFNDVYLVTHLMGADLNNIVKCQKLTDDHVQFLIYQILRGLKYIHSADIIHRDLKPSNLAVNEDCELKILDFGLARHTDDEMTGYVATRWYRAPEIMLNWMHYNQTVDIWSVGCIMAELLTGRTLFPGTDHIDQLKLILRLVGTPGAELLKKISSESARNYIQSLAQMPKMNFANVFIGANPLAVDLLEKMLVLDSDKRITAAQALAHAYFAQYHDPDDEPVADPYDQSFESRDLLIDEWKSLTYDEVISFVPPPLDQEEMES

Usually IC50 stands for the concentration that gives 50% inhibition. A high value points to lower potency. On to `O=C1NCc2cc(NS(=O)(=O)c3ccccc3)ccc2N1c1c(Cl)cccc1Cl`, for which the half-inhibitory concentration (IC50) amounted to 53 nM in test [1] and 140 nM in test [2].
`O=C1NCc2ccccc2N1c1c(Cl)cccc1Cl`: the half-maximal inhibitory concentration (IC50) in test [1] was 11800 nM.
For the molecule `O=C1NCc2cc(NS(=O)(=O)c3cc(Cl)ccc3O)ccc2N1c1c(Cl)cccc1Cl`, in test [1], half-maximal inhibition (IC50) was put at 570 nM.
As for `O=C1NCc2cc(NS(=O)(=O)c3ccc(F)c(Cl)c3)ccc2N1c1c(Cl)cccc1Cl`, the half-maximal inhibitory concentration (IC50) stood at 34 nM in test [1] and 84 nM in test [2].
The molecule `COc1cc2c(-c3ccccc3)nc(=O)n(C(C)C)c2cc1N1CCOCC1` displayed a half-maximal inhibitory concentration (IC50) in test [1] of 14000 nM.
With `O=C1NCc2cc(Nc3ccc(F)cc3F)ccc2N1c1c(Cl)cccc1Cl`, the results for the 50% inhibitory concentration (IC50) in test [1] and in test [2] were 380 nM and 290 nM, respectively.
Taken in the same sequence, the figures for `Cc1ccc(S(=O)(=O)Nc2ccc3c(c2)CNC(=O)N3c2c(Cl)cccc2Cl)cc1` were 1800 nM and over 10000 nM.
Taken in the same sequence, the figures for `CN(c1ccc2c(c1)CNC(=O)N2c1c(Cl)cccc1Cl)S(=O)(=O)c1cc(Cl)ccc1Cl` were 780 nM and 1200 nM.
Take `O=C1NCc2cc(NS(=O)(=O)c3cc(Cl)ccc3Cl)ccc2N1c1c(Cl)cccc1Cl`: the values for the concentration for half-maximal inhibition (IC50) in test [1] and in test [2] were 100 nM and 390 nM, respectively.
In the same order, the values of `O=C1NCc2cc(Sc3ccc(F)cc3F)ccc2N1c1c(Cl)cccc1Cl` are 470 nM and 960 nM.
Usually inhibition in vivo stands for the share of the control response that was lost under treatment. Read a low inhibition in vivo as a response near the control. On to `Cc1cc(OCCCN2CCOCC2)cc(C)c1N1C(=O)NCc2cc(NS(=O)(=O)c3ccc(F)c(Cl)c3)ccc21`, for which the inhibition in vivo at 30 mg/kg in test [3] amounted to 42%.
For `O=C1NCc2cc(NCc3ccccc3)ccc2N1c1c(Cl)cccc1Cl`, the half-maximal inhibitory concentration (IC50) was 150 nM in test [1] and 1200 nM in test [2].
In the same order, the values of `O=C1NCc2cc(NS(=O)(=O)c3ccccc3Cl)ccc2N1c1c(Cl)cccc1Cl` are 180 nM and 510 nM.
Taken in the same sequence, the figures for `O=C(Nc1ccc2c(c1)CNC(=O)N2c1c(Cl)cccc1Cl)c1ccccc1` were 8500 nM and 10000 nM.
